Blank lines part the entries; values can stand above or below the compound they belong to. The source made the active and inactive calls. The rule behind the calls is not given here.
Assays:
DLD-1 = assay: Antitumor activity against human DLD1 cells by trypan blue exclusion assay; type: functional, cell-based
Procedure, shortened: (§1)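 Tumour cells were grown in DMEM or RPMI with 10% fetal bovine serum and 1 unit/mL penicillin-streptomycin. They were seeded in six-well dishes at 1.0 × 10⁵ cells/mL/well, and compound was added 24 h later over a range of concentrations. After 96 h of exposure, viable cells in duplicate wells were counted by trypan blue exclusion.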

[1] = Antitumor activity against human H157 cells by trypan blue exclusion assay; type: functional, cell-based; settings: NCI-H157; procedure, shortened: as §1
BT-20 [2] = assay: Antitumor activity against human BT20 cells by trypan blue exclusion assay; type: functional, cell-based; procedure, shortened: as §1
DU-145 [3] = assay: Antitumor activity against AR-negative human DU145 cells by trypan blue exclusion assay; type: functional, cell-based; procedure, shortened: as §1
AGS = assay: Antitumor activity against human AGS cells by trypan blue exclusion assay; type: functional, cell-based; procedure, shortened: as §1
[4] = Antitumor activity against human N417 cells by trypan blue exclusion assay; type: functional, cell-based; procedure, shortened: as §1
BT-20 [5] = assay: Growth inhibition of human BT20 after 3 weeks by soft agar colony formation assay; type: functional, cell-based
Procedure, shortened: (§2)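 Noble agar: 0.8% bottom layer; cells (1.0 × 10⁵ for MIA-PaCa-2) in medium with compound at various concentrations, mixed into 0.4% top agar. Each concentration in triplicate; 3 weeks at 37 °C, 5% CO₂. Stained with 0.05% nitroblue tetrazolium for 48 h and colonies photographed.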

[6] = Antitumor activity against human H187 cells by trypan blue exclusion assay; type: functional, cell-based; settings: NCI-H187; procedure, shortened: as §1
SK-MEL-28 = assay: Antitumor activity against human SK-MEL-28 cells by trypan blue exclusion assay; type: functional, cell-based; procedure, shortened: as §1
A549 = assay: Antitumor activity against human A549 cells by trypan blue exclusion assay; type: functional, cell-based; procedure, shortened: as §1
MIA PaCa-2 [7] = assay: Growth inhibition of human MiaPaCa2 cells after 3 weeks by soft agar colony formation assay; type: functional, cell-based; procedure, shortened: as §2
[8] = Antitumor activity against human RF48 cells by trypan blue exclusion assay; type: functional, cell-based; procedure, shortened: as §1
COLO 205 = assay: Antitumor activity against human COLO205 cells by trypan blue exclusion assay; type: functional, cell-based; procedure, shortened: as §1
CCRF-CEM [9] = assay: (§3) Antitumor activity against human CEM cells by trypan blue exclusion assay; type: functional, cell-based; procedure, shortened: as §1
OVCAR-3 = assay: Antitumor activity against human OVCAR-3 cells by trypan blue exclusion assay; type: functional, cell-based; procedure, shortened: as §1
T47D = assay: Antitumor activity against ER-positive human T47D cells by trypan blue exclusion assay; type: functional, cell-based; procedure, shortened: as §1
MOLT-4 = assay: Antitumor activity against human MOLT4 cells by trypan blue exclusion assay; type: functional, cell-based; procedure, shortened: as §1
MIA PaCa-2 [10] = assay: Antitumor activity against human MiaPaCa2 cells by trypan blue exclusion assay; type: functional, cell-based; procedure, shortened: as §1
Daudi = assay: Antitumor activity against human Daudi cells by trypan blue exclusion assay; type: functional, cell-based; procedure, shortened: as §1
[11] = Antitumor activity against human RF1 cells by trypan blue exclusion assay; type: functional, cell-based; procedure, shortened: as §1
[12] = Antitumor activity against human MES-SA cells by trypan blue exclusion assay; type: functional, cell-based; procedure, shortened: as §1
MCF7 = assay: Antitumor activity against ER-positive human MCF7 cells by trypan blue exclusion assay; type: functional, cell-based; procedure, shortened: as §1
[13] = Antitumor activity against human multidrug-resistant MES-SA/DX5 cells by trypan blue exclusion assay; type: functional, cell-based; procedure, shortened: as §1
[14] = Antitumor activity against human U87 cells by trypan blue exclusion assay; type: functional, cell-based, U-87MG ATCC; settings: U-87 MG; procedure, shortened: as §1
SK-OV-3 = assay: Antitumor activity against human SKOV3 cells by trypan blue exclusion assay; type: functional, cell-based; procedure, shortened: as §1
PC-3 = assay: Antitumor activity against […] human PC3 cells by trypan blue exclusion assay; type: functional, cell-based; procedure, shortened: as §1
CCRF-CEM [15] = assay: as §3; type: functional, cell-based; procedure, shortened: as §1; remark: listed apart in the source
Raji = assay: Antitumor activity against human Raji cells by trypan blue exclusion assay; type: functional, cell-based; procedure, shortened: as §1
HCT-116 = assay: Antitumor activity against human HCT116 cells by trypan blue exclusion assay; type: functional, cell-based; procedure, shortened: as §1
HCT-15 = assay: Antitumor activity against human HCT15 cells by trypan blue exclusion assay; type: functional, cell-based; procedure, shortened: as §1
HUVEC = assay: Cell cycle arrest in HUVEC cells by accumulation at G1 phase by FACS analysis; type: functional, cell-based; settings: Homo sapiens
Procedure, shortened: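 HUVEC were exposed to 20 nM compound in medium with 10% fetal bovine serum. At 24 h intervals, cells were fixed, stained with propidium iodide and analysed for DNA content by flow cytometry.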

CEM/C2 = assay: Antitumor activity against human multidrug-resistant CEM/C2 cells by trypan blue exclusion assay; type: functional, cell-based; procedure, shortened: as §1
[16] = Antitumor activity against human Namalwa cells by trypan blue exclusion assay; type: functional, cell-based; settings: NAMALVA; procedure, shortened: as §1
[17] = Antitumor activity against human multidrug-resistant 2008/17/4 cells by trypan blue exclusion assay; type: functional; procedure, shortened: as §1
K562 = assay: Antitumor activity against human K562 cells by trypan blue exclusion assay; type: functional, cell-based; procedure, shortened: as §1
SW480 = assay: Antitumor activity against human SW480 cells by trypan blue exclusion assay; type: functional, cell-based; procedure, shortened: as §1
DU-145 [18] = assay: Growth inhibition of human DU145 after 3 weeks by soft agar colony formation assay; type: functional, cell-based; procedure, shortened: as §2
2008 = assay: Antitumor activity against human 2008 cells by trypan blue exclusion assay; type: functional, cell-based; procedure, shortened: as §1

IC50 (DLD-1): > 20000 nM
IC50 (BT-20 [2]): > 20000 nM
IC50 (DU-145 [3]): > 20000 nM
SMILES: COc1ccc(CS(=O)(=O)/C=C/c2cc(OC)c(OC)cc2OC)cc1
IC50 [1]: > 20000 nM

IC50 (DLD-1): > 20000 nM
IC50 (BT-20 [2]): > 20000 nM
IC50 (DU-145 [3]): > 20000 nM
SMILES: COc1ccc(CS(=O)(=O)/C=C/c2ccc(N)cc2)cc1
IC50 [1]: > 20000 nM

IC50 (DLD-1): 15000 nM
IC50 (BT-20 [2]): 15000 nM
IC50 (DU-145 [3]): 12500 nM
SMILES: COc1cc(OC)c(/C=C/S(=O)(=O)Cc2ccc(OC)c(OC)c2OC)c(OC)c1
IC50 [1]: 15000 nM

IC50 (DLD-1): > 20000 nM
IC50 (BT-20 [2]): > 20000 nM
IC50 (DU-145 [3]): > 20000 nM
SMILES: COc1ccc(CS(=O)(=O)/C=C/c2c(OC)cc(O)cc2OC)cc1
IC50 [1]: > 20000 nM

IC50 (DLD-1): 10000 nM
IC50 (BT-20 [2]): 7500 nM
IC50 (DU-145 [3]): 5000 nM
SMILES: COc1ccc(CS(=O)(=O)/C=C/c2cc(OC)c(OC)c(OC)c2)cc1O
IC50 [1]: 10000 nM

IC50 (DLD-1): 3 nM
IC50 (AGS): 7 nM
IC50 (SK-MEL-28): 7 nM
IC50 (A549): 10 nM
IC50 (COLO 205): 9 nM
IC50 (CCRF-CEM [9]): 10 nM
IC50 (OVCAR-3): 6 nM
IC50 (T47D): 6 nM
IC50 (MOLT-4): 5 nM
IC50 (MIA PaCa-2 [10]): 4 nM
IC50 (BT-20 [2]): 10 nM
IC50 (Daudi): 7 nM
IC50 (MCF7): 4 nM
IC50 (SK-OV-3): 6 nM
IC50 (PC-3): 8 nM
IC50 (CCRF-CEM [15]): 9 nM
IC50 (Raji): 4 nM
IC50 (HCT-116): 9 nM
IC50 (HCT-15): 8 nM
IC50 (DU-145 [3]): 3 nM
IC50 (K562): 4 nM
IC50 (SW480): 7 nM
SMILES: COc1cc(OC)c(/C=C/S(=O)(=O)Cc2ccc(OC)c(O)c2)c(OC)c1
IC50 [4]: 5 nM
Activity (BT-20 [5]): Dose-dependent effect
IC50 [1]: 4 nM
IC50 [6]: 7 nM
Activity (MIA PaCa-2 [7]): Dose-dependent effect
IC50 [8]: 5 nM
IC50 [11]: 6 nM
IC50 [12]: 6 nM
IC50 [13]: 5 nM
IC50 [14]: 7 nM
Activity (HUVEC): Active
IC50 (CEM/C2): 10 nM
IC50 [16]: 6 nM
IC50 [17]: 4 nM
Activity (DU-145 [18]): Dose-dependent effect
IC50 2008: 5 nM

IC50 (DLD-1): 5000 nM
IC50 (BT-20 [2]): 5000 nM
IC50 (DU-145 [3]): 7500 nM
SMILES: COc1ccc(CS(=O)(=O)/C=C/c2ccc([N+](=O)[O-])cc2)cc1
IC50 [1]: 7500 nM

IC50 (DLD-1): 15000 nM
IC50 (BT-20 [2]): 15000 nM
IC50 (DU-145 [3]): 10000 nM
SMILES: COc1ccc(CS(=O)(=O)/C=C/c2ccc(F)cc2OC)cc1
IC50 [1]: 20000 nM

IC50 (DLD-1): 2000 nM
IC50 (BT-20 [2]): 1500 nM
IC50 (DU-145 [3]): 1250 nM
SMILES: COc1ccc(CS(=O)(=O)/C=C/c2ccc(F)cc2)cc1
IC50 [1]: 2500 nM
